According to ChEMBL document CHEMBL1629494, “New amino acid esters of salicylanilides active against MDR-TB and other microbes” (Eur J Med Chem, 2010):
Converted amounts (≈) assume the structure as drawn.

Assays:
Enterococcus sp. [1] = assay: Antibacterial activity against Enterococcus sp. J14365/08 after 24 hrs by broth microdilution method; assay type: functional; settings: J14365/08, 24 h
How it was run: (§1)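 Broth microdilution following […], with twofold compound dilutions in Mueller-Hinton bouillon. Incubated 24 and 48 h at 35 °C in the dark in a humid atmosphere. MIC (IC80) was taken as ≥80% growth reduction versus control, read visually and photometrically.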

Klebsiella pneumoniae [2] = assay: Antibacterial activity against Klebsiella pneumoniae D11750/08 after 24 hrs by broth microdilution method; assay type: functional; settings: D11750/08, 24 h; how it was run: as §1
PBMC = assay: Cytotoxicity against human PBMC after 24 hrs by MTT assay; assay type: cell-based
How it was run: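 Human peripheral blood mononuclear cells in RPMI-1640 with 10% fetal calf serum, 2 mM L-glutamine and gentamicin, 37 °C, 5% CO2. Seeded at 1.5–2.0 × 10⁵ cells/well. After 24 h, treated overnight in serum-free medium. Viability by MTT (2 mg/mL, 4 h); formazan dissolved in DMSO; OD540 minus OD620. Cytotoxicity % = [1 − OD treated/OD control] × 100; IC50 from dose-response curves. Four parallels, two independent experiments.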

Pichia kudriavzevii [3] = assay: Antifungal activity against Candida krusei E28 after 24 hrs by broth microdilution method; assay type: functional; settings: E28, 24 h
[4] = Lipophilicity, log P of the compound; assay type: physicochemical; settings: octanol/water
[5] = tested on: Staphylococcus epidermidis; assay: Antibacterial activity against Staphylococcus epidermidis H6966/08 after 24 hrs by broth microdilution method; assay type: functional; settings: H6966/08, 24 h; how it was run: as §1
Mycobacterium kansasii [6] = assay: Antimycobacterial activity against Mycobacterium kansasii 6509/96 after 7 days by micromethod; assay type: functional; settings: 6509/96, 168 h
How it was run: (§2)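 Micromethod in Sula semisynthetic medium, with compounds added as DMSO solutions at 1000, 500, 250, 125, 62, 32, 16, 8, 4, 2, 1, 0.5, 0.25. Inoculum dilutions: H37Rv 10^-3; M. avium 330/88 10^-5; M. kansasii 235/80 10^-4; M. kansasii 6509/96 10^-5. Incubated at 37 °C, read at 14 and 21 days, and at 7 days for M. kansasii. MIC was the lowest concentration inhibiting growth.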

Mycobacterium avium [7] = assay: Antimycobacterial activity against Mycobacterium avium; assay type: functional
[8] = tested on: Trichophyton mentagrophytes; assay: Antifungal activity against Trichophyton mentagrophytes after 48 hrs by broth microdilution method; assay type: functional
Aspergillus fumigatus [9] = assay: Antifungal activity against Aspergillus fumigatus 231 after 24 hrs by broth microdilution method; assay type: functional; settings: Aspergillus fumigatus, 231, 24 h
Pichia kudriavzevii [10] = assay: Antifungal activity against Candida krusei E28 after 48 hrs by broth microdilution method; assay type: functional; settings: E28, 48 h
Mycobacterium avium [11] = assay: Antimycobacterial activity against multidrug-resistant Mycobacterium avium 330/88 after 14 days by micromethod; assay type: functional; settings: 330/88, 336 h; how it was run: as §2
Mycobacterium kansasii [12] = assay: Antimycobacterial activity against Mycobacterium kansasii 235/80 after 21 days by micromethod; assay type: functional; settings: 235/80, 504 h; how it was run: as §2
Candida albicans [13] = assay: Antifungal activity against Candida albicans ATCC 44859 after 48 hrs by broth microdilution method; assay type: functional; settings: ATCC 44859, 48 h
[14] = tested on: Staphylococcus epidermidis; assay: Antibacterial activity against Staphylococcus epidermidis H6966/08 after 48 hrs by broth microdilution method; assay type: functional; settings: H6966/08, 48 h; how it was run: as §1
Staphylococcus aureus [15] = assay: Antibacterial activity against methicillin-resistant Staphylococcus aureus H5996/08 after 48 hrs by broth microdilution method; assay type: functional; settings: H5996/08, 48 h; how it was run: as §1
Trichosporon beigelii [16] = assay: Antifungal activity against Trichosporon beigelii 1188 after 24 hrs by broth microdilution method; assay type: functional; settings: Trichosporon beigelii, 1188, 24 h
[17] = tested on: Mycobacterium tuberculosis; assay: Antimycobacterial activity against drug-sensitive Mycobacterium tuberculosis; assay type: functional
Aspergillus fumigatus [18] = assay: Antifungal activity against Aspergillus fumigatus 231 after 48 hrs by broth microdilution method; assay type: functional; settings: Aspergillus fumigatus, 231, 48 h
Mycobacterium kansasii [19] = assay: Antimycobacterial activity against Mycobacterium kansasii 6509/96 after 21 days by micromethod; assay type: functional; settings: 6509/96, 504 h; how it was run: as §2
Staphylococcus aureus [20] = assay: Antibacterial activity against Staphylococcus aureus CCM 4516/08 after 24 hrs by broth microdilution method; assay type: functional; settings: CCM 4516/08, 24 h; how it was run: as §1
Candida tropicalis [21] = assay: Antifungal activity against Candida tropicalis 156 after 48 hrs by broth microdilution method; assay type: functional; settings: Candida tropicalis, 156, 48 h
Staphylococcus aureus [22] = assay: Antibacterial activity against methicillin-resistant Staphylococcus aureus H5996/08 after 24 hrs by broth microdilution method; assay type: functional; settings: H5996/08, 24 h; how it was run: as §1
Trichosporon beigelii [23] = assay: Antifungal activity against Trichosporon beigelii 1188 after 48 hrs by broth microdilution method; assay type: functional; settings: Trichosporon beigelii, 1188, 48 h
Candida tropicalis [24] = assay: Antifungal activity against Candida tropicalis 156 after 24 hrs by broth microdilution method; assay type: functional; settings: Candida tropicalis, 156, 24 h
Staphylococcus aureus [25] = assay: Antibacterial activity against Staphylococcus aureus CCM 4516/08 after 48 hrs by broth microdilution method; assay type: functional; settings: CCM 4516/08, 48 h; how it was run: as §1
Escherichia coli [26] = assay: Antibacterial activity against Escherichia coli CCM 4517 after 48 hrs by broth microdilution method; assay type: functional; settings: CCM 4517, 48 h; how it was run: as §1
Escherichia coli [27] = assay: Antibacterial activity against Escherichia coli CCM 4517 after 24 hrs by broth microdilution method; assay type: functional; settings: CCM 4517, 24 h; how it was run: as §1
Mycobacterium kansasii [28] = assay: Antimycobacterial activity against Mycobacterium kansasii 235/80 after 7 days by micromethod; assay type: functional; settings: 235/80, 168 h; how it was run: as §2
Nakaseomyces glabratus [29] = assay: Antifungal activity against Candida glabrata 20/I after 48 hrs by broth microdilution method; assay type: functional
[30] = Selectivity index, ratio of IC50 for human PBMC to MIC for Mycobacterium tuberculosis H37Rv 331/88 after 14 days; assay type: functional
How it was run: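 SI = PBMC IC50 (MTT cytotoxicity) divided by the MIC against the named M. tuberculosis strain. MIC taken after 14 days of incubation at 37 °C by the micromethod.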

Mycobacterium avium [31] = assay: Antimycobacterial activity against multidrug-resistant Mycobacterium avium 330/88 after 21 days by micromethod; assay type: functional; settings: 330/88, 504 h; how it was run: as §2
Lichtheimia corymbifera [32] = assay: Antifungal activity against Absidia corymbifera 272 after 48 hrs by broth microdilution method; assay type: functional; settings: Lichtheimia corymbifera, 272, 48 h
Candida albicans [33] = assay: Antifungal activity against Candida albicans ATCC 44859 after 24 hrs by broth microdilution method; assay type: functional; settings: ATCC 44859, 24 h
Lichtheimia corymbifera [34] = assay: Antifungal activity against Absidia corymbifera 272 after 24 hrs by broth microdilution method; assay type: functional; settings: Lichtheimia corymbifera, 272, 24 h
Mycobacterium kansasii [35] = assay: Antimycobacterial activity against Mycobacterium kansasii 6509/96 after 14 days by micromethod; assay type: functional; settings: 6509/96, 336 h; how it was run: as §2
Nakaseomyces glabratus [36] = assay: Antifungal activity against Candida glabrata 20/I after 24 hrs by broth microdilution method; assay type: functional
[37] = tested on: Trichophyton mentagrophytes; assay: Antifungal activity against Trichophyton mentagrophytes after 24 hrs by broth microdilution method; assay type: functional
Mycobacterium kansasii [38] = assay: Antimycobacterial activity against Mycobacterium kansasii 235/80 after 14 days by micromethod; assay type: functional; settings: 235/80, 336 h; how it was run: as §2
Klebsiella pneumoniae [39] = assay: Antibacterial activity against Klebsiella pneumoniae D11750/08 after 48 hrs by broth microdilution method; assay type: functional; settings: D11750/08, 48 h; how it was run: as §1
Mycobacterium kansasii [40] = assay: Antimycobacterial activity against Mycobacterium kansasii; assay type: functional
[41] = tested on: Mycobacterium tuberculosis; assay: Antimycobacterial activity against Mycobacterium tuberculosis H37Rv 331/88 after 14 days by micromethod; assay type: functional; settings: H37Rv 331/88, 336 h; how it was run: as §2
Enterococcus sp. [42] = assay: Antibacterial activity against Enterococcus sp. J14365/08 after 48 hrs by broth microdilution method; assay type: functional; settings: J14365/08, 48 h; how it was run: as §1
[43] = tested on: Mycobacterium tuberculosis; assay: Antimycobacterial activity against Mycobacterium tuberculosis H37Rv 331/88 after 21 days by micromethod; assay type: functional; settings: H37Rv 331/88, 504 h; how it was run: as §2

SMILES: CC(=O)N[C@@H](Cc1ccccc1)C(=O)Oc1ccc(Br)cc1C(=O)Nc1ccc(C(F)(F)F)cc1
- MIC (Enterococcus sp. [1]): 15.6 µM (≈ 8.58 µg/mL)
- MIC (Klebsiella pneumoniae [2]): > 500 µM
- IC50 (PBMC): 48.7 µM
- MIC (Pichia kudriavzevii [3]): 15.6 µM (≈ 8.58 µg/mL)
- logP [4]: 5.19
- MIC [5]: 15.6 µM (≈ 8.58 µg/mL)
- MIC (Mycobacterium kansasii [6]): 1 µM (≈ 0.549 µg/mL)
- MIC (Mycobacterium avium [7]): 1 µM (≈ 0.549 µg/mL)
- MIC [8]: 7.81 µM (≈ 4.29 µg/mL)
- MIC (Aspergillus fumigatus [9]): 15.6 µM (≈ 8.58 µg/mL)
- MIC (Pichia kudriavzevii [10]): 125 µM (≈ 68.7 µg/mL)
- MIC (Mycobacterium avium [11]): 4 µM (≈ 2.2 µg/mL)
- MIC (Mycobacterium kansasii [12]): 2 µM (≈ 1.1 µg/mL)
- MIC (Candida albicans [13]): 500 µM (≈ 275 µg/mL)
- MIC [14]: 62.5 µM (≈ 34.3 µg/mL)
- MIC (Staphylococcus aureus [15]): 125 µM (≈ 68.7 µg/mL)
- MIC (Trichosporon beigelii [16]): 15.6 µM (≈ 8.58 µg/mL)
- MIC [17]: 1 µM (≈ 0.549 µg/mL)
- MIC (Aspergillus fumigatus [18]): 31.2 µM (≈ 17.2 µg/mL)
- MIC (Mycobacterium kansasii [19]): 2 µM (≈ 1.1 µg/mL)
- MIC (Staphylococcus aureus [20]): 3.9 µM (≈ 2.14 µg/mL)
- MIC (Candida tropicalis [21]): 250 µM (≈ 137 µg/mL)
- MIC (Staphylococcus aureus [22]): 7.81 µM (≈ 4.29 µg/mL)
- MIC (Trichosporon beigelii [23]): 31.2 µM (≈ 17.2 µg/mL)
- MIC (Candida tropicalis [24]): 125 µM (≈ 68.7 µg/mL)
- MIC (Staphylococcus aureus [25]): 31.2 µM (≈ 17.2 µg/mL)
- MIC (Escherichia coli [26]): 500 µM (≈ 275 µg/mL)
- MIC (Escherichia coli [27]): 250 µM (≈ 137 µg/mL)
- MIC (Mycobacterium kansasii [28]): 0.5 µM (≈ 0.275 µg/mL)
- MIC (Nakaseomyces glabratus [29]): 500 µM (≈ 275 µg/mL)
- Selectivity Index [30]: 194.8
- MIC (Mycobacterium avium [31]): 4 µM (≈ 2.2 µg/mL)
- MIC (Lichtheimia corymbifera [32]): 15.6 µM (≈ 8.58 µg/mL)
- MIC (Candida albicans [33]): 31.2 µM (≈ 17.2 µg/mL)
- MIC (Lichtheimia corymbifera [34]): 7.81 µM (≈ 4.29 µg/mL)
- MIC (Mycobacterium kansasii [35]): 2 µM (≈ 1.1 µg/mL)
- MIC (Nakaseomyces glabratus [36]): 125 µM (≈ 68.7 µg/mL)
- MIC [37]: 3.9 µM (≈ 2.14 µg/mL)
- MIC (Mycobacterium kansasii [38]): 2 µM (≈ 1.1 µg/mL)
- MIC (Klebsiella pneumoniae [39]): > 500 µM
- MIC (Mycobacterium kansasii [40]): 1 µM (≈ 0.549 µg/mL)
- MIC [41]: 0.25 µM (≈ 0.137 µg/mL)
- MIC (Enterococcus sp. [42]): 125 µM (≈ 68.7 µg/mL)
- MIC [43]: 0.5 µM (≈ 0.275 µg/mL)
